pEC50, pIC50: −log10 of the molar value.
Columns and labels:
[1] = Lipophilicity, log D of compound at pH 7.4; type: physicochemical; settings: buffer
Homo sapiens [2] = species on record: Homo sapiens; test: Selectivity index, ratio of EC50 for inhibition of IDO1 in human A172 cells in presence of IFNgamma to EC50 for inhibition of TDO in human SW48 cells; type: cell-based
[3] = target: Indoleamine 2,3-dioxygenase 1 (Homo sapiens, UniProt P14902); test: Inhibition of IDO1 in human A172 cells after 24 hrs in presence of IFNgamma by NFK green reagent based assay; type: cell-based
[4] = Clearance in human liver microsomes; type: ADME, Microsome
Outline: (§1)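 Clearance was measured in liver microsome incubations from human, rat and mouse. It is expressed as scaled clearance in mL/min/kg.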

[5] = Clearance in mouse liver microsomes; type: ADME, Microsome; outline: as §1
[6] = Clearance in rat liver microsomes; type: ADME, Microsome; outline: as §1
[7] = target: T1, Tryptophan 2,3-dioxygenase (Homo sapiens, UniProt P48775); test: Inhibition of recombinant human TDO using L-tryptophan as substrate preincubated for 5 mins followed by substrate addition and measured after 15 mins by RapidFire-Mass spectrometry
Homo sapiens [8] = species on record: Homo sapiens; test: Selectivity index, ratio of IC50 for inhibition of CYP3A4 (unknown origin) to EC50 for inhibition of EC50 for inhibition of TDO in human SW48 cells; type: cell-based
Cytochrome P450 3A4 = Cytochrome P450 3A4 (Homo sapiens, UniProt P08684); test: Inhibition of CYP3A4 (unknown origin); type: ADME
[9] = target: T1, Tryptophan 2,3-dioxygenase; test: Inhibition of TDO in human SW48 cells after 24 hrs by NFK green reagent based assay; type: cell-based
[10] = target: T1, Tryptophan 2,3-dioxygenase; test: Inhibition of TDO (unknown origin)
[11] = Apparent permeability across apical to basolateral side in MDCK cells; type: ADME, cell-based, Canis lupus familiaris; settings: dog

Cytochrome P450 3A4, sequence (P08684 whole entry): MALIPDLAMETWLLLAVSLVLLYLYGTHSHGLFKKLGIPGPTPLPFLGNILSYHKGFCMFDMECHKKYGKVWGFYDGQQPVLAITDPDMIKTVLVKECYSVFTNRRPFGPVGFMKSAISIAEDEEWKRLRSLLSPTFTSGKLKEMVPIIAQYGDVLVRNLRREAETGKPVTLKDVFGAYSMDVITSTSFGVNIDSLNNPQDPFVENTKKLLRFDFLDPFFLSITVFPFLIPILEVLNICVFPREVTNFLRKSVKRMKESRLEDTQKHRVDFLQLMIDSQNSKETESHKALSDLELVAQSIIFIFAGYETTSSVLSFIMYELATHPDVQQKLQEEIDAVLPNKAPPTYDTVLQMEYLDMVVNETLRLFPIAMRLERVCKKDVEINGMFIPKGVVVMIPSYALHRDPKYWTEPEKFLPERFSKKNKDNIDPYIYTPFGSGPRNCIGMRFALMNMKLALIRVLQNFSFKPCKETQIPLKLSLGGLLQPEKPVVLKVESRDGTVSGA
T1 sequence (P48775 whole entry): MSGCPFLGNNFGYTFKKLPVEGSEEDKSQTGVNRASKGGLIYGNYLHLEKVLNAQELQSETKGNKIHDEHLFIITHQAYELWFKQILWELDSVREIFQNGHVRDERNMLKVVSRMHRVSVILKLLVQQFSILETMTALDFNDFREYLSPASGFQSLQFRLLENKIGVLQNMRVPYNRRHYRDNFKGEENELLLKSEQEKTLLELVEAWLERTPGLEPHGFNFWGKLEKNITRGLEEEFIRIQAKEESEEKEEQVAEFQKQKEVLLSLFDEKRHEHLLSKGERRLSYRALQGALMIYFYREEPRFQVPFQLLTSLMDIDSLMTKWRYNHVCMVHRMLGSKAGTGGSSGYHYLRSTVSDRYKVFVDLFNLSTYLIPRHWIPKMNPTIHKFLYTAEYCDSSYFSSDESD
Indoleamine 2,3-dioxygenase 1, sequence (P14902 whole entry): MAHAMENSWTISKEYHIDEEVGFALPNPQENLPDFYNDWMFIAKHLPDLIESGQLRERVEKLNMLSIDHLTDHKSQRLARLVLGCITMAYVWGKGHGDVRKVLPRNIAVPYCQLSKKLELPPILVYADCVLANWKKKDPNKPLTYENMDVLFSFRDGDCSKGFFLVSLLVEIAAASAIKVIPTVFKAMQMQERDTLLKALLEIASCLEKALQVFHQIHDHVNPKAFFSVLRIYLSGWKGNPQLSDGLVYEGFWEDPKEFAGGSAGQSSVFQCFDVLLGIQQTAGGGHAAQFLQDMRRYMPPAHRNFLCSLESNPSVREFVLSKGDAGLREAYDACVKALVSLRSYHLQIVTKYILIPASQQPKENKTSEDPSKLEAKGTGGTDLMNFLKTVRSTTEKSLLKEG

Row | pEC50 [3] | CLhep predicted [4] | CLhep predicted [5] | CLhep predicted [6] | SMILES | Ratio EC50 (Homo sapiens [2]) | also measured
1 | 4.70 |  |  |  | CN1CC[C@@H]([C@H]2c3ccccc3-c3cncn32)[C@H](O)C1 | 14 | logD [1]: 1.4
2 |  | 18 mL/min/kg | 80 mL/min/kg | 45 mL/min/kg | O[C@@H](C[C@H]1c2ccccc2-c2cncn21)C1CCCCC1 |  | logD [1]: 2.8
3 |  |  |  |  | OCCC1c2ccccc2-n2cncc21 (stereo not drawn) |  | pIC50 [7]: 7.22
4 | 5.00 | < 3.9 mL/min/kg | 39 mL/min/kg | 19 mL/min/kg | CP(C)(=O)c1ccc2c(c1)[C@@H](O)[C@H]([C@H]1c3ccccc3-c3cncn31)CC2 | 77 | Ratio IC50/EC50 (Homo sapiens [8]): 12; pIC50 (Cytochrome P450 3A4): 5.80; pEC50 [9]: 6.89
5 |  |  |  |  | OCCC1c2ccccc2-c2cnsc21 (stereo not drawn) |  | pIC50 [7]: 5.15
6 |  |  |  |  | O[C@H](C[C@H]1c2c(F)cccc2-c2cncn21)[C@H]1CC[C@H](O)CC1 [NAVOXIMOD] |  | pEC50 [10]: 5.70
7 |  |  |  |  | OCCn1c2ccccc2c2cncn21 |  | pIC50 [7]: 7.70
8 |  |  |  |  | C[C@H]([C@H](O)c1ccccc1)[C@H]1c2ccccc2-c2cncn21 |  | pEC50 [9]: ≥ 7.49
9 | 6.16 | 14 mL/min/kg | 79 mL/min/kg | 44 mL/min/kg | N#Cc1ccc2c(c1)[C@@H](O)[C@H]([C@H]1c3ccccc3-c3cncn31)CC2 | 12 | Papp A→B [11]: 1.7 ×10⁻⁶ cm/s; Ratio IC50/EC50 (Homo sapiens [8]): 55; pIC50 (Cytochrome P450 3A4): 5.48; pEC50 [9]: 7.22
10 |  |  |  |  | OCCC1c2ccccc2-n2nncc21 (stereo not drawn) |  | pIC50 [7]: < 4.60
11 | 6.62 | 11 mL/min/kg | 75 mL/min/kg | 47 mL/min/kg | O[C@@H]1c2ccccc2CC[C@H]1[C@H]1c2ccccc2-c2cncn21 |  | 
12 |  |  |  |  | OCCC1c2ccccc2-c2cncn21 (stereo not drawn) |  | pIC50 [7]: 7.70
13 |  |  |  |  | CC(C)([C@H](O)c1ncco1)[C@H]1c2ccccc2-c2cncn21 |  | logD [1]: 2.3; Ratio IC50/EC50 (Homo sapiens [8]): < 2; pEC50 [9]: 7.15
14 | 6.10 | 11 mL/min/kg | 67 mL/min/kg | 46 mL/min/kg | O[C@@H]1c2ccncc2CC[C@H]1[C@H]1c2ccccc2-c2cncn21 | 17 | Ratio IC50/EC50 (Homo sapiens [8]): < 2; pIC50 (Cytochrome P450 3A4): > 7.00
15 | 6.14 | 9.7 mL/min/kg | 62 mL/min/kg | 37 mL/min/kg | O[C@@H]1CCCC[C@H]1[C@H]1c2ccccc2-c2cncn21 | 14 | logD [1]: 2.7; pEC50 [9]: 7.30
16 |  | 15 mL/min/kg | 74 mL/min/kg | 45 mL/min/kg | c1ccc2c(c1)-c1cncn1[C@H]2C1CCCCC1 | 13 | logD [1]: 3.7
17 |  |  |  |  | NS(=O)(=O)NCCNc1nonc1C(=NO)Nc1ccc(F)c(Br)c1 [EPACADOSTAT] |  | pIC50 [10]: < 5.00

— ChEMBL document CHEMBL4342513, “Implementation of the CYP Index for the Design of Selective Tryptophan-2,3-dioxygenase Inhibitors” (ACS Med Chem Lett, 2020)
